Screening data: PubChem, Johns Hopkins Ion Channel Center
Compounds with a hit are over-represented: about 3.5% of the library has one in this group of screens.
MrgX1 antag – human MrgX1 receptor antagonism, primary screen; B-score at 10 µM; MRGX1-HEK293 calcium flux, Fluo-4, BAM8-22 antagonism; stronger effect = lower value; 1.3% of 310,000 active; AID 588676;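 active = calcium-response B-score plate-corrected more than 3 library SD below zero, starting fluorescence within 5 deviations, no agonist response on first addition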;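 also: peak minus trough fluorescence over baseline after final BAM8-22 challenge near maximal dose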
RGS4 block – inhibitors of human RGS4; P49798; HEK293 M3R/RGS4 inducible, Fluo-4 calcium flux; stronger effect = higher value; triggered by carbachol at its EC20; B-score at 10 µM; 0.45% of 310,000 active; AID 463165;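 active = B-score, a plate-corrected calcium signal, over three deviations above library mean, with baseline fluorescence within five deviations of library mean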;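 also: RGS4 expression induced by doxycycline in cells with stable M3 receptor; B-score is computed from the integrated fluorescence ratio over baseline after carbachol; higher B-score means a larger calcium signal and so more RGS4 inhibition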
Target sequence (P49798 whole entry, looked up): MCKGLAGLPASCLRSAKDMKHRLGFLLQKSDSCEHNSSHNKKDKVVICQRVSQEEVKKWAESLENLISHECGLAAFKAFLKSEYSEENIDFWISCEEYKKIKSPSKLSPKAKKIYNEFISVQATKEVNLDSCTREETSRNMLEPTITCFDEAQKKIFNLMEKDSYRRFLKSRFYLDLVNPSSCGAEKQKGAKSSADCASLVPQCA
RGS4 pot – RGS4 potentiation or activation | HEK293 M3R/inducible RGS4, carbachol calcium flux Fluo4; stronger effect = lower value | B-score at 10 µM | 0.92% of 310,000 active | AID 463111;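 active = B-score of the integrated calcium signal more than 4 SD below the library mean, with starting fluorescence not abnormally high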;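 also: negative B-score means reduced calcium response which marks RGS4 activation or potentiation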
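Material: M3R-expressing HEK293 line, RGS4 induced by doxycycline | Schedule: Overnight RGS4 induction, 30 min dye load 37 °C, 20 min compound RT | Measured by: Fluo4 fluorescence kinetic imaging of calcium | Read-out: Integrated calcium ratio converted to B score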
MrgX1 ag – agonists of human MrgX1 receptor; AID 588627; B-score at 10 µM; 0.44% of 310,000 active; MrgX1-HEK293 cells, Fluo-4 calcium fluorescence, agonist mode; stronger effect = higher value; Q96LB2;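 active = calcium response B-score plate-corrected fluorescence ratio at least 3 library SD, with starting fluorescence B-score inside 5 SD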
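Material: MrgX1-expressing HEK293 cells; input: 15,000 cells per well; doses: test compound given as first of three sequential additions; schedule: overnight plating before 1 h dye loading; technique: Fluo-4 NW calcium-flux fluorescence, kinetic read; evaluation: baseline-normalised fluorescence change ratio, B-scored; control set: plate-wise positive and negative controls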
MrgX1 allo act – human MrgX1 positive allosteric modulation, primary screen; MrgX1-HEK293, Fluo-4 calcium flux, FDSS; stronger effect = higher value; B-score at 10 µM; AID 588675; Q96LB2; 0.63% of 310,000 active;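 active = plate-corrected calcium response at least 3 library SD above typical, normal starting fluorescence, not activating the receptor alone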;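 also: compound read alongside a low EC10 to EC30 dose of BAM8-22 agonist; peak minus trough fluorescence over baseline measured at the second addition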
* hit, by the source's call; i = inactive; · = no result given.

SMILES	MrgX1 antag	RGS4 block	RGS4 pot	MrgX1 ag	MrgX1 allo act
CCCC(=O)N1CCN(c2ccc(NC(=O)c3cc4ccccc4o3)cc2Cl)CC1	i	i	-8.6*	i	i
COc1ccc(NC(=O)COc2coc(CN3CCN(c4ccccc4)CC3)cc2=O)cc1	-5.7*	i	i	i	i
COc1ccc(C(CCNCc2ccc(OC(C)C)cc2)C(C)C)cc1 (stereo unspecified)	-5.4*	i	i	i	i
CC(C)c1cc(C(=O)N2CCCC(N3CCN(c4ccc(F)cc4)CC3)C2)no1 (stereo unspecified)	i	i	i	i	i
CNC(=O)COC(=O)/C=C/c1cccs1	i	i	i	i	6.5*
Cc1nc2c3cc(Cl)ccc3n(CCN3CCCCC3)c2s1	i	i	i	i	11*
Cc1ccc(N(CCC#N)C(=O)COC(=O)C2CCN(c3ccc(C(F)(F)F)cn3)CC2)cc1	i	i	i	i	i
CC12CCC(C/C1=N/OC(=O)c1cccc([N+](=O)[O-])c1)C2(C)C (stereo unspecified)	i	i	i	i	9.8*
NC(=O)C1CCN(C2=C(NS(=O)(=O)c3ccccc3)C(=O)c3ccccc3C2=O)CC1	i	i	i	i	i
O=C(CCOc1ccccc1)Nc1ccccc1[N+](=O)[O-]	-5.4*	i	i	i	i
Cc1c(CCC(=O)O)c(=O)oc2c(C)c3occ(-c4ccc(Cl)cc4)c3cc12	i	i	i	i	6.6*
Cc1cccc(C)c1NC(=O)c1sccc1SCc1cccc(C(F)(F)F)c1	-5*	i	i	i	i
CCOC(=O)CC(=O)CSc1nc(-c2cccnc2)cc(C)c1C#N	-4.9*	i	i	i	i
CCCCn1c(N)c(N(CCOC)C(=O)COC(=O)COc2c(C)cccc2C)c(=O)[nH]c1=O	i	i	i	i	i
CNc1ccc(Br)cc(C(=O)/C=C/c2cccc(OC)c2OC)c1=O	-4.8*	i	i	i	i
C=CCSc1n[nH]c2nc3c(c(=O)n12)C1(CCCC1)Cc1ccccc1-3	i	·	·	i	i
COc1cccc(/C=N/n2c(N)nc3ccccc32)c1OC	i	i	i	i	i
Cc1ccc(C(=O)C(c2ccccc2)N2Cc3ccccc3C2=N)cc1 (stereo unspecified)	i	i	-8.1*	i	i
O=C(Cc1ccc([N+](=O)[O-])cc1)N1CCCCCC1	i	i	i	i	i
CCOC(=O)CSc1nc(-c2ccccc2)nc2c1oc1ccccc12	i	i	-7.3*	i	i
O=S(=O)(c1ccc2nc(N3CCN(c4ccc(F)cc4)CC3)ccc2c1)N1CCCCC1	i	i	i	i	i
O=C(CCCN1C(=O)S/C(=C/C=C/c2ccccc2)C1=O)Nc1ccc(C(=O)O)cc1	i	i	i	i	i
N/C(=N\OC(=O)Nc1ccccc1)c1ncc([N+](=O)[O-])s1	i	i	i	i	i
CN1CCN(/C=N/c2sc3c(c2C#N)CCCCC3)CC1	i	i	i	i	i
COc1ccc(-n2c(CCc3ccccc3)nnc2SCC(=O)c2ccccc2)cc1	i	i	i	i	i
SMILES	MrgX1 antag	RGS4 block	RGS4 pot	MrgX1 ag	MrgX1 allo act
CCN(C(=O)CN1C(=O)COc2ccc(S(=O)(=O)N3CCCCCC3)cc21)c1cccc(C)c1	i	i	i	38*	i
O=C(COC(=O)c1ccc(S(=O)(=O)NCc2ccco2)cc1)Nc1ncc(Cl)cc1Cl	i	i	i	i	i
Nc1cc2c3c(cccc3c1)C(=O)N(CCN1CCCC1)C2=O	-4.7*	i	i	i	i
Cc1ccc(S(=O)(=O)CCC(=O)c2cccc([N+](=O)[O-])c2)cc1	i	i	i	33*	i
Cc1onc(-c2ccccc2)c1C(=O)NNC(=S)NC(=O)/C=C/c1cccs1	i	i	i	58*	i
O=C(/C=C/c1cccc([N+](=O)[O-])c1)Nc1ccc(NC(=O)c2cccs2)cc1	i	i	i	i	i
